Assay outcomes: PubChem, Johns Hopkins Ion Channel Center
TRPC6 inh – mouse TRPC6 channel inhibition | AID 2553 | B-score at 10 µM | HEK293-TRPC6, membrane potential dye, ACh-evoked depolarization; active compounds read low | actives 1.1% (n = 310,000);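 active means B-score under library mean minus 3 SD, initial fluorescence not abnormally high, positive integrated signal ratio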;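 further: B-score derived from integrated fluorescence ratio over the kinetic read; more negative B-score means stronger inhibition of depolarization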
Target sequence (Q61143 whole entry, looked up): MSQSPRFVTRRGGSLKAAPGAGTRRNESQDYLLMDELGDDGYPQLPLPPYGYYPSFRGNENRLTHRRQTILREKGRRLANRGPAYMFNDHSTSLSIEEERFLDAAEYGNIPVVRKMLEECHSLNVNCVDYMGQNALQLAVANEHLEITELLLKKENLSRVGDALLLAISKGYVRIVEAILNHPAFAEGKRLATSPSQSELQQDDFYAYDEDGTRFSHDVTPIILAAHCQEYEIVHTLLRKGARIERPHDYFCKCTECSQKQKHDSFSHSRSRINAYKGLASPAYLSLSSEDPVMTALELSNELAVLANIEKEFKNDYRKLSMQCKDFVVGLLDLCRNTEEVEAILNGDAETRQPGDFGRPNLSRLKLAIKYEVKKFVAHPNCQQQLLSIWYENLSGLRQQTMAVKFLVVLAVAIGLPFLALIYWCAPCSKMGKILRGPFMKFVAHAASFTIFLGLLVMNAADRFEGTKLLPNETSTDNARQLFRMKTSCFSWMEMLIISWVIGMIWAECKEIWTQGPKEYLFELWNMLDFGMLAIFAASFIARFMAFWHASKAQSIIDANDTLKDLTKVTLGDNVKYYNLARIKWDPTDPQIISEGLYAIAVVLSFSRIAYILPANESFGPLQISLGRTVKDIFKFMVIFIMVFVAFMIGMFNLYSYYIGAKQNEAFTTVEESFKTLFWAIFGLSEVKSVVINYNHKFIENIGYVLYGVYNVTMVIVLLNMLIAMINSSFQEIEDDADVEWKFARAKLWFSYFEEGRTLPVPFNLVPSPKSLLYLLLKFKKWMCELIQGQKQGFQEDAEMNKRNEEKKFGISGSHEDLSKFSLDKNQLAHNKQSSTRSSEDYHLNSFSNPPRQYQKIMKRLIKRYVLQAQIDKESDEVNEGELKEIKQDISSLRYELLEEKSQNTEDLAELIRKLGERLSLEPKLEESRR
TRPC4 block – TRPC4 (mouse) channel inhibition | Q9QUQ5 | HEK293 TRPC4beta/mu-opioid, DAMGO-evoked Fluo4 calcium flux; active compounds read low | B-score at 10 µM | actives 0.39% (n = 300,000) | AID 2247;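 active means B-score over 3 SD under the library average, no early fluorescence shift, positive overall ratio signal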
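Material: HEK293 cells with stable TRPC4beta plus mu-opioid receptor expression / Probe or stimulus: DAMGO in two steps, submaximal then maximal / Compound: single concentration per test compound / Technique: kinetic Fluo4 fluorescence imaging of calcium influx / Read-out: per-well B score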
TRPC4 agonist – TRPC4 (mouse) channel activation; Q9QUQ5; actives 0.49% (n = 310,000); B-score at 10 µM; HEK293 TRPC4beta/mu-opioid, Fluo4 calcium fluorescence; active compounds read high;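 active means B-score above 5 SD of library B-scores, and initial fluorescence ratio not above library mean plus 5 SD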;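 further: positive B-score marks a calcium rise read as TRPC4 activation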
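Assay system: HEK293 cells stably co-expressing mouse TRPC4beta and mu-opioid receptor / Timing: Fluo4 dye loading 45 min at room temperature, 110 s recording / Signal: Fluo4 calcium-sensitive dye fluorescence, kinetic, 1 Hz baseline / Read-out: integrated baseline-normalised fluorescence ratio, converted to per-well B score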
TRPC4 PAM – allosterically enhances the mouse TRPC4 cation channel. Q9QUQ5. HEK293 TRPC4beta/mu-opioid, DAMGO EC20, Fluo-4 Ca2+ flux; active compounds read high. B-score at 10 µM. actives 0.42% (n = 310,000). AID 2227;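 active means B-score of calcium response area above 5 SD of library B-scores, with initial fluorescence ratio within 5 SD of library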;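 further: B-score of integrated fluorescence ratio over time as area under calcium response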
TRPC6 act – mouse TRPC6 channel activation; HEK293-TRPC6 membrane potential dye fluorescence; active compounds read high; actives 0.13% (n = 310,000); Q61143; B-score at 10 µM; AID 2550;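 active means B-score of the integrated fluorescence ratio above library mean plus 3 SD, and starting fluorescence ratio within library mean plus 5 SD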;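 further: higher score means more depolarization so channel activation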
TRPC4 sel inh 2 – second check of whether TRPC6 inhibitors also affect mouse TRPC4; HEK293 TRPC4/MOR, membrane potential dye fluorescence; channel activated by saturating DAMGO dose; actives 42% (n = 920); inhibition, % at 10 µM; shares compounds with TRPC6 inh;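 active means compounds whose fluorescence signal differed from control wells by over 3 SD, either direction, in both duplicate plates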
TRPC4 spec – mouse TRPC4 off-target activity of TRPC6 inhibitors; shares compounds with TRPC6 inh; HEK293 TRPC4/mu-opioid, membrane potential fluorescence; activity change, negative = inhibition, % at 10 µM; actives 61% (n = 920); AID 2777;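 active means rise or fall in signal beyond 3 SD of buffer-only wells in both replicate plates, either sign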;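 further: integrated kinetic ratio of fluorescence range over baseline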
HEK293 MPD ctr 2-1 – parental HEK293 nonspecific activity of TRPC6 inhibitors, second screen | shares compounds with TRPC6 inh | parental HEK293 membrane potential dye fluorescence; maximal acetylcholine challenge after compound addition | signal change vs control, % at 10 µM | actives 31% (n = 920);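 active means membrane potential signal moving either way by over 3 SD of the maximum-effect control, in both duplicate plates, meaning non-specific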
HEK293 MPD ctr-1 – counter-screen for TRPC6 inhibitors: effect in parental HEK293 cells; shares compounds with TRPC6 inh; parental HEK293 membrane potential dye fluorescence; membrane potential signal change, % at 10 µM; actives 60% (n = 920); AID 2780;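 active means membrane potential signal shifting up or down by more than 3 SD of buffer-only wells, on both duplicate plates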
HEK293 MPD ctr-2 – checks TRPC6 modulator effects in parental HEK293 cells; shares compounds with TRPC6 inh; actives 51% (n = 2,400); membrane potential signal change, % at 10 µM; membrane potential dye fluorescence;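 active means membrane potential signal moves up or down beyond 5 SD from buffer-only wells, on both duplicate plates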
HEK293 MPD ctr 2-2 – second check of TRPC6 modulator effects in parental HEK293 cells; actives 14% (n = 2,400); shares compounds with TRPC6 inh; AID 488926; inhibition, % at 10 µM; membrane potential dye fluorescence; after compound, maximal acetylcholine stimulation;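 active means membrane potential signal drops by more than 5 SD from the mean control signal, in both duplicate plates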;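 further: plate controls were acetylcholine ECmax control wells for no effect and buffer only wells for full effect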
TRPC4 ctr mod – tests whether TRPC6 modulators also affect mouse TRPC4. AID 488927. actives 69% (n = 2,400). percent change from control (negative = decrease, positive = increase), % at 10 µM. HEK293 TRPC4/mu-opioid, membrane potential fluorescence. shares compounds with TRPC6 inh;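 active means membrane potential signal moved up or down beyond 5 SD of buffer control wells, in both duplicate plates, actives on both sides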;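 further: plate controls were assay buffer wells for no effect and DAMGO maximal-effect wells for full effect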
TRPC4 ctr inh 2 – mouse TRPC4 off-target activity of TRPC6 modulators, second screen. shares compounds with TRPC6 inh. HEK293 TRPC4/mu-opioid, membrane potential dye fluorescence; stimulated with maximal-effect DAMGO. inhibition, % at 10 µM. actives 55% (n = 2,400). AID 488928;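 active means drop in membrane potential signal beyond 5 SD of the control wells in both duplicate plates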;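 further: TRPC4 counter screen for TRPC6 hits run under conditions tuned for TRPC6 not TRPC4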
TRPC6 block conf – mouse TRPC6 inhibitor confirmation; shares compounds with TRPC6 inh; HEK293-TRPC6, membrane potential dye, ACh-evoked depolarization; inhibition, % at 10 µM; actives 43% (n = 3,300);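 active means fluorescence ratio falls more than 5 SD below the full-stimulation control mean, in both duplicate runs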;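 further: integrated fluorescence ratio of peak minus minimum over baseline after agonist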
TRPC6 act confirm – confirmation of mouse TRPC6 activators. shares compounds with TRPC6 inh. HEK293-TRPC6 membrane potential dye fluorescence, FDSS. activation, % at 10 µM. actives 11% (n = 2,800). AID 488961;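 active means ratio signal rise beyond 5 SD above unstimulated control wells' mean, seen in both duplicate runs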;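 further: plate controls were buffer EC0 wells for no effect and acetylcholine ECmax response for full effect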
Numbers without * were called inactive. Compounds with a hit are over-represented: about 2.3% of the library has one in this group of screens.

For Cc1ccc(N2C(=O)Nc3ccc(Br)cc3C2(O)C(=O)NCCN(C)C)cc1C (stereo not drawn) the results were TRPC6 inh inactive, TRPC4 block inactive, TRPC4 agonist inactive, TRPC4 PAM inactive and TRPC6 act inactive.
CC(C)(O)C#Cc1ccc(CN2CCN(C3CCCCC3)C(CCO)C2)s1 (stereo not drawn) was read as TRPC6 inh -7.39*, TRPC4 block inactive, TRPC4 agonist inactive, TRPC4 PAM inactive, TRPC6 act inactive, TRPC4 sel inh 2 inactive, TRPC4 spec inactive, HEK293 MPD ctr 2-1 inactive, HEK293 MPD ctr-1 inactive, TRPC6 block conf inactive and TRPC6 act confirm inactive.
For Cc1cccc(NS(=O)(=O)c2cccc(C(=O)N3CCN(c4ccccn4)CC3)c2)c1 the results were TRPC6 inh -10.5*, TRPC4 block inactive, TRPC4 agonist inactive, TRPC4 PAM inactive, TRPC6 act inactive, TRPC4 sel inh 2 inactive, TRPC4 spec 2.7%*, HEK293 MPD ctr 2-1 220.5%*, HEK293 MPD ctr-1 1.3%* and TRPC6 block conf 78.7%*.
For N=C1/C(=C\c2coc3ccccc3c2=O)C(=O)N=C2SC=CN12 the results were TRPC6 inh -7.96*, TRPC4 block inactive, TRPC4 agonist inactive, TRPC4 PAM inactive, TRPC6 act 26.4*, HEK293 MPD ctr-2 640.0%*, HEK293 MPD ctr 2-2 118.5%*, TRPC4 ctr mod 119.0%*, TRPC4 ctr inh 2 77.0%*, TRPC6 block conf inactive and TRPC6 act confirm 107.0%*.
Cc1ccc(NC(=O)/C=N/OCC(=O)NCc2ccccc2Cl)cc1 was read as TRPC6 inh inactive, TRPC4 block inactive, TRPC4 agonist inactive, TRPC4 PAM inactive and TRPC6 act inactive.
`CCN(CC)CCNc1ccnc2cc(Cl)ccc12` gave TRPC6 inh -11.8*, TRPC4 block inactive, TRPC4 agonist inactive, TRPC4 PAM inactive, TRPC6 act inactive, HEK293 MPD ctr-2 -333.0%*, HEK293 MPD ctr 2-2 70.5%*, TRPC4 ctr mod -50.0%*, TRPC4 ctr inh 2 71.0%*, TRPC6 block conf 73.0%* and TRPC6 act confirm inactive.
NS(=O)(=O)c1cc(C(=O)OCC(=O)Nc2ccc(N3CCCCC3)cc2)ccc1Cl was read as TRPC6 inh inactive, TRPC4 block inactive, TRPC4 agonist inactive, TRPC4 PAM inactive and TRPC6 act inactive.
CCOC(=O)NC(=O)c1cn(CCNCCO)c(=O)[nH]c1=O was read as TRPC6 inh inactive, TRPC4 block inactive, TRPC4 agonist inactive, TRPC4 PAM inactive and TRPC6 act inactive.
For COc1ccc2nc(C)cc(Nc3ccc(N4CCN(C)CC4)cc3)c2c1 the results were TRPC6 inh -9.6*, TRPC4 block inactive, TRPC4 agonist inactive, TRPC4 PAM inactive, TRPC6 act inactive, TRPC4 sel inh 2 57.0%*, TRPC4 spec -23.6%*, HEK293 MPD ctr 2-1 -94.5%*, HEK293 MPD ctr-1 -291.5%*, TRPC6 block conf 85.7%* and TRPC6 act confirm inactive.
CCN(CC)CCCCN1c2ccccc2Sc2ccccc21 was read as TRPC6 inh -6.5*, TRPC4 block inactive, TRPC4 agonist inactive, TRPC4 PAM inactive, TRPC6 act inactive, HEK293 MPD ctr-2 inactive, HEK293 MPD ctr 2-2 inactive, TRPC4 ctr mod inactive, TRPC4 ctr inh 2 69.0%*, TRPC6 block conf 48.5%* and TRPC6 act confirm inactive.
Cc1ccc(OCC(=O)OCc2nc3scc(-c4ccccc4)c3c(=O)[nH]2)cc1C was read as TRPC6 inh inactive, TRPC4 block inactive, TRPC4 agonist inactive, TRPC4 PAM inactive and TRPC6 act inactive.
O=C(N/N=C/c1cccnc1)c1ccc([N+](=O)[O-])cc1 was read as TRPC6 inh -5.28*, TRPC4 block inactive, TRPC4 agonist inactive, TRPC4 PAM inactive, TRPC6 act inactive, HEK293 MPD ctr-2 -195.5%*, HEK293 MPD ctr 2-2 inactive, TRPC4 ctr mod -36.0%*, TRPC4 ctr inh 2 29.5%*, TRPC6 block conf inactive and TRPC6 act confirm inactive.
`O=C(CN1CCCCC1)Nc1ccc(N2CCCCCC2)cc1` gave TRPC6 inh -6.6*, TRPC4 block inactive, TRPC4 agonist inactive, TRPC4 PAM inactive, TRPC6 act inactive, HEK293 MPD ctr-2 inactive, HEK293 MPD ctr 2-2 inactive, TRPC4 ctr mod inactive, TRPC4 ctr inh 2 36.5%*, TRPC6 block conf 54.0%* and TRPC6 act confirm inactive.
For CCc1cc2c(-c3ccccc3)cc(=O)oc2c(CN2CCOCC2)c1O the results were TRPC6 inh -5.07*, TRPC4 block inactive, TRPC4 agonist inactive, TRPC4 PAM inactive, TRPC6 act inactive, HEK293 MPD ctr-2 inactive, HEK293 MPD ctr 2-2 inactive, TRPC4 ctr mod 14.5%*, TRPC4 ctr inh 2 inactive and TRPC6 block conf 50.0%*.
